Consider three compounds from PMC6852655 (International Journal of Cancer, 2019).

The structures appear in SMILES notation.

The nature of data set [1]: In vivo metabolic stability, mouse blood 5 min pi, without or with PA. Also noted: species or system Swiss albino mice. The following applies: peripheral mouse blood, HPLC; for Intact radiopeptide, 5 min pi (+ phosphoramidon): PA coinjected, n=2; for Intact radiopeptide, 5 min pi: radioligand alone, n=3. Summed up: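 Healthy male Swiss albino mice (30 ± 5 g) were injected with the 177Lu-labelled test peptide alone (n = 3) or with coinjected phosphoramidon (n = 2). Blood was collected at 5 min pi and analysed by HPLC radiochromatography for the percentage of intact radioligand.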

Data set [2] deals with PC-3 xenografts. Kind of data set: Influence of injected peptide dose on biodistribution. Format: in vivo, BALB/c nu/nu mice. Particulars: 750 pmol in comparison to 50 pmol, 1 hr pi. Summed up:
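PC-3-xenografted BALB/c nu/nu mice (17 ± 2 g; tumours 0.19 ± 0.06 g) were injected with 80 kBq of the 177Lu-labelled test peptide at a total peptide dose of 50, 100, 250, 500 or 750 pmol/animal, with phosphoramidon coinjection. Tumour and organ uptake were measured at 1 hr pi; tumour slices were also examined by ex vivo autoradiography.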

Data set [3] deals with PC-3 xenografts. Description: Biodistribution over time. Format: in vivo, BALB/c nu/nu mice. The following applies: 24 hr pi vs peak at 1 hr pi, 100 pmol. Summed up:
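PC-3-xenografted BALB/c nu/nu mice received the 177Lu-labelled test peptide (80 kBq, 100 pmol/animal, 100 μl) with coinjected NEP inhibitor phosphoramidon. Animals were euthanized at 0.5, 1, 2, 4, 24, 48 and 90 hr pi, and tumour and organ activity uptake were measured.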

In data set [4] the test system is PC-3 xenografts. Kind of data set: Dosimetry estimates. Also noted: species or system BALB/c nu/nu mice. The following applies: per 60 MBq treatment cycle (200 pmol). Summed up:
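Organ absorbed doses were estimated for a 100 pmol injection of the 177Lu-labelled test peptide. The estimate used time-course biodistribution data from PC-3-xenografted nude mice and a MOBY-phantom dosimetry model. Other peptide masses were scaled by the ratio of 1 hr uptake at 50–250 pmol to the 100 pmol 1 hr uptake; uptake versus mass was fitted with exponential curves. Doses were expressed per 60 MBq cycle.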

Data set [5] has as its system PC-3 xenografts. Description: Experimental in vivo therapy. Also on record: species or system BALB/c nu/nu mice.
For data set [6], the system named is PC-3 xenografts. Description: Influence of PA coinjection on biodistribution. Particulars: 1 hr pi. Format: in vivo, BALB/c nu/nu mice.

Regarding `CC(C)C[C@H](NC(=O)C[C@H](O)[C@H](CC(C)C)NC(=O)[C@H](Cc1c[nH]cn1)NC(=O)CNC(=O)[C@@H](NC(=O)[C@H](C)NC(=O)[C@H](Cc1c[nH]c2ccccc12)NC(=O)[C@H](CCC(N)=O)NC(=O)[C@@H](Cc1ccccc1)NC(=O)COCCOCCNC(=O)CN1CCN(CC(=O)O)CCN(CC(=O)O)CCN(CC(=O)O)CC1)C(C)C)C(N)=O` [^177Lu-DOTA-PEG2-RM26, metal not drawn], in data set [1], the “Intact radiopeptide, 5 min pi (+ phosphoramidon)” value is listed as over 96% and the “Intact radiopeptide, 5 min pi” value was 64.7 ± 4.6%.
As to `CC(C)C[C@H](NC(=O)C[C@H](O)[C@H](CC(C)C)NC(=O)[C@H](Cc1c[nH]cn1)NC(=O)CNC(=O)[C@@H](NC(=O)[C@H](C)NC(=O)[C@H](Cc1c[nH]c2ccccc12)NC(=O)[C@H](CCC(N)=O)NC(=O)[C@@H](Cc1ccccc1)NC(=O)COCCOCCNC(=O)CCC(C(=O)O)N1CCN(CC(=O)O)CCN(CC(=O)O)CC1)C(C)C)C(N)=O` (stereo partly drawn) [^177Lu-NODAGA-PEG2-RM26, metal not drawn], in data set [1], the “Intact radiopeptide, 5 min pi (+ phosphoramidon)” value was over 96% and the “Intact radiopeptide, 5 min pi” value amounted to 64.0 ± 2.0%.
For `CC(C)C[C@H](NC(=O)C[C@H](O)[C@H](CC(C)C)NC(=O)[C@H](Cc1c[nH]cn1)NC(=O)CNC(=O)[C@@H](NC(=O)[C@H](C)NC(=O)[C@H](Cc1c[nH]c2ccccc12)NC(=O)[C@H](CCC(N)=O)NC(=O)[C@@H](Cc1ccccc1)NC(=O)COCCOCCNC(=O)CCC(C(=O)O)N1CCN(CC(=O)O)CCN(CC(=O)O)CCN(CC(=O)O)CC1)C(C)C)C(N)=O` (stereo partly drawn) [^177Lu-DOTAGA-PEG2-RM26, metal not drawn], the “Decrease of tumor uptake” value in data set [2] is given as “threefold”. For the same compound, in data set [3], the “Decrease of tumor uptake” value is “fourfold”. Also, in data set [4], the “Estimated absorbed dose to the kidneys” value is reported as 5 Gy and the “Estimated absorbed dose to the tumor” value was 11 Gy. Also, in data set [5] (6 cycles iv every second day, n=11-12), the “Median survival compared with controls” value is recorded as “significant prolongation of median survival”. Further, in data set [5] (6 cycles, 200 pmol/60 MBq, +PA), the Tumor growth entry is reported as “significant inhibition of tumor growth”. Also, in data set [6] (50 pmol, PA vs control), the “Increase of pancreatic uptake with PA” value was “threefold” and the “Increase of tumor uptake with PA” value is recorded as 1.6 fold. For the same compound, in data set [6] (PA coinjection), the “Amplification of tumor uptake with PA” value was found to be 60%. In data set [1], the “Intact radiopeptide, 5 min pi (+ phosphoramidon)” value is reported as over 98% and the “Intact radiopeptide, 5 min pi” value worked out at 70.7 ± 3.1%.
